High-throughput results from PubChem.
Compounds with a hit are over-represented: about 1.4% of the library has one in this group of screens.
Diaph act CS: activates diaphorase or chemically reduces, flagging diaphorase assay artifacts; Diaphorase/resazurin coupled assay, resorufin fluorescence, 16 min; hits give high values; 1 = vehicle wells, 0 = NADH-free wells; activation factor at 20 µM; hit rate 0.005% among 190,000; AID 1229;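 active means diaphorase activity raised at least twofold by the compound at 20 µM; inactive means activation factor below 2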
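Assay system: Purified diaphorase enzyme from Clostridium kluyveri | Amount: Enzyme 0.07 U/mL final | Dosing: Compound 20 µM once, DMSO 1% | Timing: 16 min reaction at room temperature | Detection: Fluorescence, excitation 544 nm and emission 590 nm | Evaluation: Higher resorufin formation from activation or reduction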
PMI act hi M6P: increases human PMI activity with near-saturating mannose 6-phosphate | P34949 | coupled PMI enzyme assay, resazurin fluorescence, 20 min; hits give high values; 1 = untreated enzyme, 0 = substrate-free blank | activation factor at 20 µM | hit rate 0.34% among 190,000 | AID 1216;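 active means activation factor of 2 or more at 20 µM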
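Test system – human PMI in coupled enzyme assay · Timing – 20 min incubation at room temperature · Detection – Diaphorase-driven resazurin-to-resorufin fluorescence, excitation 544, emission 590 nm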
NCF1 inh: inhibitors of human p47phox binding. P14598. p47phox/p22phox peptide binding, fluorescence polarization, 2 h. inhibition, % at 24.7 µM. hit rate 0.53% among 220,000;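 active means inhibition above about 30%, limit read from the data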;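 further: 0% = p47phox with labelled peptide and 100% = labelled peptide alone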
Target sequence (P14598 whole entry, looked up): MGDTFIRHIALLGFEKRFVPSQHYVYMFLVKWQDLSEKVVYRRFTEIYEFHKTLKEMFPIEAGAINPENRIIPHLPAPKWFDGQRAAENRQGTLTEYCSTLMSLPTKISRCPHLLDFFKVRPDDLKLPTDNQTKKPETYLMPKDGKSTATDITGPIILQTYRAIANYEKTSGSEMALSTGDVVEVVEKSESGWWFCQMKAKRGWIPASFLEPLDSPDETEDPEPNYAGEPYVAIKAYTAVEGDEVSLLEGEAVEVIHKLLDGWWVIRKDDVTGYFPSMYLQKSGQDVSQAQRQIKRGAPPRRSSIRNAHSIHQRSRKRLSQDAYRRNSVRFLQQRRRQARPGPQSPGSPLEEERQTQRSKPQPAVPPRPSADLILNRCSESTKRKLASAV
GSH bead fluor: compound fluoresces at 488/530 nm on GSH beads; GSH beads flow cytometry, compound fluorescence 488/530 nm; hits give high values; fluorescence (KMESF) at 10 µM; hit rate 0.25% among 190,000; AID 1776; in the data active means fluorescence above about 89;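 further: glutathione beads carrying GST-tagged Bcl family fusion proteins plus one bare bead set; values are compound well signal with DMSO vehicle wells as background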
PMI activator: phosphomannose isomerase (human) activation. activation factor at 20 µM. P34949. hit rate 0.005% among 190,000. purified human PMI, coupled resazurin fluorescence, 20 min; hits give high values; 1 = vehicle control, 0 substrate-free wells;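 active means activation factor of 2 or more at 20 µM, relative to plate controls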
Avidin fluor: avidin bead compound fluorescence profile; Avidin beads, compound fluorescence 488/530 nm, flow cytometry; hits give high values; fluorescence (KMESF) at 10 µM; hit rate 0.38% among 220,000; in the data active means fluorescence above about 47
Active calls of the source: *; / = no result shown; + = active, no number.

SMILES | Diaph act CS | PMI act hi M6P | NCF1 inh | GSH bead fluor | PMI activator | Avidin fluor
CCC1=C/C(=C/c2sc3ccccc3[n+]2CC)CC(C)(C)C1 | 0.8 | 2.3* | -21.6 | 22 | 1.6 | 7
O=C(NCCN=C1NS(=O)(=O)c2ccccc21)c1ccncc1 | 0.9 | 0.9 | 4.2 | 10 | 0.9 | 72*
Nc1cc(Cl)ccc1Oc1ccc2ccccc2c1 | 0.8 | 0.8 | -3.8 | 8 | 0.8 | 10
CN(CCOC(=O)/C=C/c1ccccc1)C(C)(C)C | 0.9 | 0.9 | 5.0 | 6 | 0.8 | 2
O=C(Nc1ccccc1C(=O)O)c1cccc(NC(=O)c2ccc(Br)o2)c1 | 0.8 | 1 | -15.5 | 31 | 0.9 | 14
O=C(NCC(=O)N(CC1CCCO1)C(C(=O)NC1CCCCC1)c1ccc(F)cc1)c1ccco1 (centres undefined) | 0.8 | 0.9 | -5.8 | 10 | 0.9 | 175*
COc1ccc(S(=O)(=O)N(CC(=O)N2CCOCC2)Cc2ccccc2)cc1 | 0.9 | 1 | 10.8 | 10 | 1 | 230*
CCCCCCC(=O)Nc1nnc(CC)s1 | 1 | 1.1 | -0.1 | 19 | 1 | 6
N#CC(c1nc2ccccc2nc1N1CCOCC1)S(=O)(=O)c1ccccc1 (centres undefined) | / | / | -13.1 | / | / | 5
Cc1cc(C)c(S(=O)(=O)N(C)CC(=O)N2CCCCC2)c(C)c1 | 0.9 | 0.9 | -9.4 | 13 | 0.9 | 6
CC[n+]1c(/C=C2\C=C(C)CC(C)(C)C2)sc2ccccc21 | 0.7 | 1.7 | -9.3 | 29 | 1.2 | 11
CC(=O)c1c(C(C)=O)c(C)n(NC(=O)c2ccc(Cl)cc2)c1C | 1.1 | 1.2 | -9.7 | 21 | 1.1 | 71*
CC(C)COc1ncnc2c1sc1nc3c(cc12)COC(C)(C)C3 | / | / | -5.3 | / | / | 75*
O=C(/C=C/c1ccc(F)cc1)Nc1ccc(S(=O)(=O)Nc2ncccn2)cc1 | / | / | 120.0* | / | / | 8
Cc1cc(N)ccc1-n1c(C)ccc1C | 0.8 | 0.3 | -5.5 | 10 | 0.6 | 28
COc1cc2[nH]c(=O)n(CCC(=O)NC3CCCC3)c(=O)c2cc1OC | 0.9 | 0.9 | -0.5 | 23 | 0.9 | 68*
COc1cccc(CNC(=O)Cn2c(=O)oc3ccccc32)c1OC | 1 | 1 | -3.8 | 25 | 1 | 5
COc1ccc(/C=C/C(=O)NCC(=O)N/N=C/c2cc(Br)ccc2OC)cc1 | 1 | 1 | 100.9* | 8 | 1 | 10
O=C(O)c1ccc2c(=O)[nH]c(CN3CCOCC3)nc2c1 | 1 | 1.1 | -12.8 | 11 | 1.1 | 62*
COc1ccc(C(CC(=O)Nc2ccc(Cl)cc2F)NC(=O)C(F)(F)F)cc1 (centres undefined) | 1 | 0.9 | -6.0 | 14 | 0.9 | 27
S=c1nn[nH]n1C12CC3CC(CC(C3)C1)C2 | 0.8 | 1.2 | -1.8 | 23 | 1.1 | 30
COc1cccc(/C=N/NC(=O)COc2cccc3cccnc23)c1O | 1 | 1.2 | -3.4 | 11 | 1.1 | /
O=C(Nc1ccccc1N1CCCC1)c1cccnc1 | 0.9 | 2.1* | -18.2 | 18 | 1.6 | 20
Cc1cc(C)n2nc(-c3ccsc3-n3c(C)ccc3C)cc2n1 | 0.6 | 1.4 | -88.0 | 35 | 1.1 | 12
CN1CCN(c2nc(-c3ccccc3)nc(-c3ccccc3)c2C#N)CC1 | 1 | 1 | -20.9 | 18 | 1 | 10
SMILES | Diaph act CS | PMI act hi M6P | NCF1 inh | GSH bead fluor | PMI activator | Avidin fluor
COC(=O)C(NNc1ccccc1C)(NC(=O)c1ccc(F)cc1)C(F)(F)F (centres undefined) | 0.9 | 2.2* | -22.4 | 29 | 1.6 | 6
O=C1OCC(c2ccccc2)=C1c1ccc(S(=O)(=O)N2CCOCC2)s1 | 0.7 | 2* | -21.2 | 24 | 1.3 | 14
CC(=O)c1c(C)oc2ccc(NS(=O)(=O)c3cccs3)cc12 | 0.8 | 0.9 | 6.5 | 13 | 0.9 | 122*
COc1ccccc1CNC(=O)C1CC(c2ccccc2[N+](=O)[O-])=NO1 (centres undefined) | 0.9 | 0.9 | -5.8 | 11 | 0.9 | 49*
COc1ccccc1NC(=O)Nc1ccc(Br)cn1 | 0.9 | 1 | -11.9 | 266* | 1 | 6
Cc1ccc(NC(=O)C2OCCc3ccccc32)cc1C (centres undefined) | 0.9 | 1 | -3.2 | 8 | 1 | 8
CCOC(=O)c1ccc2c(c1)nc(SCC(=O)N1CCCCC1)n2CC | 0.8 | 0.9 | -16.0 | 19 | 0.9 | 17
Cc1ccc(S(=O)(=O)Nc2nc(C)cc(NCCN)n2)cc1 | 0.9 | 0.9 | -3.8 | 279* | 1 | 7
O=C1CCc2cc(S(=O)(=O)NC(Cc3ccccc3)C(=O)NCCC3=CCCCC3)ccc2N1 (centres undefined) | 0.8 | 1 | -8.4 | 20 | 1 | 54*
CN(c1ccccc1)c1nc2ccsc2c(=O)s1 | 0.9 | 1 | -13.8 | 32 | 1 | 169*
NC(=O)NC(=O)CC1S/C(=N/N=C2\CSC(=O)N2)NC1=O (centres undefined) | 0.5 | 0.5 | -5.3 | 22 | 0.5 | 10
COc1ccc(CCNC(=O)C(=O)NN=C2CCCCCCC2)cc1OC | / | / | -6.2 | / | / | 3
COc1cccc(C2SCC(=O)N2c2ccc(Br)cc2)c1OC (centres undefined) | 1 | 2.2* | -7.8 | 8 | 1.7 | 3
Cc1c(C(=O)OC2CCCCC2)[nH]c2c1C(=O)CC(C)(C)C2 | 0.9 | 1 | -13.4 | 13 | 0.9 | 48*
CC(C)N(C)CCOC(=O)/C=C/c1ccccc1 | 0.8 | 1.1 | 37.6* | 6 | 1.1 | 1
NC(=O)C1CCN(Cc2nc3ccccc3c(=O)[nH]2)CC1 | 1 | 1 | 33.5* | 14 | 0.9 | 7
S=C(N=Nc1ccccc1)NNc1ccccc1 | 0.9 | 2.7* | -11.7 | 20 | 1.8 | 7
COC(=O)CCNCCSc1nnc(-c2ccco2)n1Cc1ccccc1 | / | / | 7.4 | / | / | 10
O=S1(=O)c2ccccc2N=NN1Cc1ccc(Cl)c(Cl)c1 | 0.7 | 1.2 | 14.6 | 8 | 1 | 4
Cc1ccc(CNC(=O)C2CCCN(c3nc4ccsc4c(=O)s3)C2)cc1 (centres undefined) | 1 | 1 | 2.7 | 20 | 1 | 8
Cc1cc(C)c(-c2cc(NC(=O)COC(=O)c3ccc(CO)cc3)n(-c3ccccc3)n2)cc1C | 0.8 | 0.8 | + | 9 | 0.8 | 6
O=C(/C=C/c1ccncc1)c1cc(Cl)ccc1O | / | / | -14.1 | / | / | 4
C=CC#CC[N+]1(CC#Cc2ccccc2)CCOCC1 | 1.5 | 0.9 | 60.6* | 9 | 1.1 | 3
Cc1ccc(S(=O)(=O)/N=C2/C=C(Sc3ncn[nH]3)C(=O)c3ccccc32)c(C)c1 | 0.3 | 0.1 | 37.3* | 1 | 0 | 0
